# Experimental data gathered from unrelated publications.
# Lines come from different studies, so protocols differ.
# Target: Serine/threonine-protein kinase PLK2 (PLK2, Homo sapiens, UniProt Q9NYY3)
SMILES,effect on,action,technique,tested at,endpoint,value
O=C1NC(=O)c2cc(Nc3ccc(F)cc3)c(Nc3ccc(F)cc3)cc21,cell-free assay,,,0.5 µM,remaining signal,99.6%
CO[C@@H](C)c1c(Nc2ccc([C@H](N(C)C(=O)C3CCS(=O)(=O)CC3)C(F)(F)F)cc2)cnc2cc(Cl)nn12,cell-free assay,,competition with immobilised ligand,1 µM,remaining binding,100%
COc1cc2ncnc(Nc3ccc(Oc4ccccc4)c(C)c3C)c2cc1OC,enzyme activity,inhibitor,,1 µM,inhibition,1%
C[S+]([O-])c1ccc(-c2nc(-c3ccncc3)c(-c3ccc(F)cc3)[nH]2)cc1 (stereo not shown),cell-free assay,,,0.5 µM,remaining signal,95.6%
COc1cc(Cl)c(C(=O)N[C@@H](CN[C@H]2CC[C@@H](N)CC2)Cc2ccc(C#N)cc2)cc1-c1ccc(CN[C@H](C)c2ccc(C)cc2)o1,enzyme activity,inhibitor,,1 µM,remaining activity,96%
CN1CC(Oc2cnc(C#N)cc2-c2ccn3nc(NC(=O)C4CC4)cc3c2)C1,enzyme activity,inhibitor,,1 µM,inhibition,1%
Nc1ncnc2occ(-c3ccc(NC(=O)Nc4cc(C(F)(F)F)ccc4F)cc3)c12,cell-free assay,inhibitor,,20 µM,remaining signal,0.1%
Cc1cnc(NC2CCOCC2)nc1-n1cnc(C(=O)NC(CN)c2cc(F)cc(Cl)c2)c1 (stereo not shown),enzyme activity,inhibitor,radiometric,1 µM,remaining activity,69%
CCCCN(CCCC)C(=O)CN1C[C@@H](c2cc(OC)c3c(c2)OCO3)[C@H](C(=O)O)[C@H]1CC(C)(C)CCC,cell-free assay,,competition with immobilised ligand,1 µM,remaining binding,98.4%
O=C(Nc1cnn(-c2csc(C(=O)NC3COC3)c2)c1)Nc1ccccc1Cl,enzyme activity,inhibitor,,5 µM,remaining activity,86%
COc1cccc(CNC(=O)c2nc3scc(COCc4ccc(C(=O)O)cc4)c3c(=O)[nH]2)c1,cell-free assay,,competition with immobilised ligand,1 µM,remaining binding,56.7%
CN(C)c1nccc(-c2cnc3ncccn23)n1,binding,,,1 µM,remaining binding,66%
CO[C@H]1CC[C@H](CNc2ccc(S(=O)(=O)NC(=O)c3ccc(N4CCN(CC5=C(c6ccc(Cl)cc6)CC(C)(C)CC5)CC4)cc3Oc3cnc4[nH]ccc4c3)cc2[N+](=O)[O-])CC1,cell-free assay,,competition with immobilised ligand,1 µM,remaining binding,100%
CCN(CC)CCNC(=O)c1c(C)[nH]c(/C=C2\C(=O)Nc3ccc(F)cc32)c1C,enzyme activity,inhibitor,,10 µM,inhibition,6%
COc1cc(-c2cn(C3CCc4ccccc4N(CC(F)(F)F)C3=O)nn2)ccc1-n1ccc(C)n1 (stereo not shown),cell-free assay,,competition with immobilised ligand,1 µM,remaining binding,100%
Cc1ccc(Nc2nccc(N(C)c3ccc4c(C)n(C)nc4c3)n2)cc1S(N)(=O)=O,enzyme activity,inhibitor,,10 µM,inhibition,-4%
